Tested on: U2OS
Assay: Multiplex assay against U2OS
Type: toxicity, cell-based
Conditions: human
How it was run: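 Four dyes were applied at seeding to live cells: Hoechst33342, BioTracker Green Microtubule Cytoskeleton Dye, MitoTracker Red and Annexin V Alexa Fluor 680. Imaging after compound addition used a CQ1 microscope at 37°C and 5% CO2. CellPathfinder machine-learning gating then sorted cells into Hoechst high-intensity objects or normal cells, normal cells into healthy, pyknosed or fragmented nuclei, and pyknosed cells into mitotic or apoptotic, with tubulin, mitochondrial-mass and membrane-permeability phenotypes given as per cents of healthy-nucleus cells.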

[1] = 12 h, 1 µM, compound concentration 1 uM, replicate 1
[2] = 12 h, 1 µM, compound concentration 1 uM, replicate 2
[3] = 12 h, 10 µM, compound concentration 10 uM, replicate 1
[4] = 12 h, 10 µM, compound concentration 10 uM, replicate 2
[5] = 24 h, 1 µM, compound concentration 1 uM, replicate 1
[6] = 24 h, 1 µM, compound concentration 1 uM, replicate 2
[7] = 24 h, 10 µM, compound concentration 10 uM, replicate 1
[8] = 24 h, 10 µM, compound concentration 10 uM, replicate 2
[9] = 48 h, 1 µM, compound concentration 1 uM, replicate 1
[10] = 48 h, 1 µM, compound concentration 1 uM, replicate 2
[11] = 48 h, 10 µM, compound concentration 10 uM, replicate 1
[12] = 48 h, 10 µM, compound concentration 10 uM, replicate 2

## C=CCN1C[C@H](C(=O)N(CCCN(C)C)C(=O)NCC)C[C@@H]2c3cccc4[nH]cc(c34)C[C@H]21 [CABERGOLINE]
[1]
  Population Apoptotic (%): 86%
  Population Fragmented Nuclei (%): 13%
  Population Healthy Nuclei (%): 72%
  Population Hoechst High Intensity Objects (%): 2%
  Population Membrane Permeable-Phenotype (%): 3%
  Population Mitochondria Different-Phenotype (%): 1%
  Population Mitotic Cells (%): 13%
  Population Normal (%): 97%
  Population Pyknosed Nuclei (%): 13%
  Population Tubulin-Different-Phenotype (%): 1%
  Total Cell Count: 228
[2]
  Population Apoptotic (%): 57%
  Population Fragmented Nuclei (%): 9%
  Population Healthy Nuclei (%): 84%
  Population Hoechst High Intensity Objects (%): 3%
  Population Membrane Permeable-Phenotype (%): 8%
  Population Mitochondria Different-Phenotype (%): 4%
  Population Mitotic Cells (%): 42%
  Population Normal (%): 96%
  Population Pyknosed Nuclei (%): 5%
  Population Tubulin-Different-Phenotype (%): 5%
  Total Cell Count: 129
[3]
  Population Apoptotic (%): 69%
  Population Fragmented Nuclei (%): 35%
  Population Healthy Nuclei (%): 52%
  Population Hoechst High Intensity Objects (%): 3%
  Population Membrane Permeable-Phenotype (%): 15%
  Population Mitochondria Different-Phenotype (%): 9%
  Population Mitotic Cells (%): 30%
  Population Normal (%): 96%
  Population Pyknosed Nuclei (%): 11%
  Population Tubulin-Different-Phenotype (%): 11%
  Total Cell Count: 228
[4]
  Population Apoptotic (%): 64%
  Population Fragmented Nuclei (%): 17%
  Population Healthy Nuclei (%): 70%
  Population Hoechst High Intensity Objects (%): 2%
  Population Membrane Permeable-Phenotype (%): 13%
  Population Mitochondria Different-Phenotype (%): 21%
  Population Mitotic Cells (%): 35%
  Population Normal (%): 97%
  Population Pyknosed Nuclei (%): 12%
  Population Tubulin-Different-Phenotype (%): 9%
  Total Cell Count: 143
[5]
  Population Apoptotic (%): 82%
  Population Fragmented Nuclei (%): 15%
  Population Healthy Nuclei (%): 74%
  Population Hoechst High Intensity Objects (%): 3%
  Population Membrane Permeable-Phenotype (%): 1%
  Population Mitochondria Different-Phenotype (%): 1%
  Population Mitotic Cells (%): 17%
  Population Normal (%): 96%
  Population Pyknosed Nuclei (%): 10%
  Population Tubulin-Different-Phenotype (%): 0%
  Total Cell Count: 295
[6]
  Population Apoptotic (%): 64%
  Population Fragmented Nuclei (%): 7%
  Population Healthy Nuclei (%): 83%
  Population Hoechst High Intensity Objects (%): 1%
  Population Membrane Permeable-Phenotype (%): 9%
  Population Mitochondria Different-Phenotype (%): 4%
  Population Mitotic Cells (%): 35%
  Population Normal (%): 98%
  Population Pyknosed Nuclei (%): 8%
  Population Tubulin-Different-Phenotype (%): 6%
  Total Cell Count: 162
[7]
  Population Apoptotic (%): 65%
  Population Fragmented Nuclei (%): 33%
  Population Healthy Nuclei (%): 54%
  Population Hoechst High Intensity Objects (%): 3%
  Population Membrane Permeable-Phenotype (%): 10%
  Population Mitochondria Different-Phenotype (%): 5%
  Population Mitotic Cells (%): 34%
  Population Normal (%): 96%
  Population Pyknosed Nuclei (%): 11%
  Population Tubulin-Different-Phenotype (%): 4%
  Total Cell Count: 228
[8]
  Population Apoptotic (%): 88%
  Population Fragmented Nuclei (%): 14%
  Population Healthy Nuclei (%): 75%
  Population Hoechst High Intensity Objects (%): 2%
  Population Membrane Permeable-Phenotype (%): 13%
  Population Mitochondria Different-Phenotype (%): 12%
  Population Mitotic Cells (%): 11%
  Population Normal (%): 97%
  Population Pyknosed Nuclei (%): 10%
  Population Tubulin-Different-Phenotype (%): 10%
  Total Cell Count: 165
[9]
  Population Apoptotic (%): 88%
  Population Fragmented Nuclei (%): 13%
  Population Healthy Nuclei (%): 77%
  Population Hoechst High Intensity Objects (%): 2%
  Population Membrane Permeable-Phenotype (%): 5%
  Population Mitochondria Different-Phenotype (%): 1%
  Population Mitotic Cells (%): 11%
  Population Normal (%): 97%
  Population Pyknosed Nuclei (%): 8%
  Population Tubulin-Different-Phenotype (%): 3%
  Total Cell Count: 405
[10]
  Population Apoptotic (%): 93%
  Population Healthy Nuclei (%): 73%
  Population Hoechst High Intensity Objects (%): 3%
  Population Membrane Permeable-Phenotype (%): 4%
  Population Mitochondria Different-Phenotype (%): 4%
  Population Mitotic Cells (%): 6%
  Population Normal (%): 96%
  Population Pyknosed Nuclei (%): 13%
  Total Cell Count: 221
[11]
  Population Apoptotic (%): 86%
  Population Fragmented Nuclei (%): 30%
  Population Healthy Nuclei (%): 57%
  Population Hoechst High Intensity Objects (%): 3%
  Population Membrane Permeable-Phenotype (%): 7%
  Population Mitochondria Different-Phenotype (%): 1%
  Population Mitotic Cells (%): 13%
  Population Normal (%): 96%
  Population Pyknosed Nuclei (%): 12%
  Population Tubulin-Different-Phenotype (%): 3%
  Total Cell Count: 303
[12]
  Population Apoptotic (%): 87%
  Population Fragmented Nuclei (%): 13%
  Population Healthy Nuclei (%): 66%
  Population Hoechst High Intensity Objects (%): 4%
  Population Membrane Permeable-Phenotype (%): 9%
  Population Mitochondria Different-Phenotype (%): 9%
  Population Mitotic Cells (%): 12%
  Population Normal (%): 95%
  Population Pyknosed Nuclei (%): 20%
  Population Tubulin-Different-Phenotype (%): 5%
  Total Cell Count: 206
